{"source": "paper PMC3248652", "about": "(International Journal of Biological Sciences, 2011)", "key": {"GHS-R": {"tested_on": "GHS-R", "details": "cited from earlier work"}, "obese mice": {"tested_on": "obese mice", "details": "ref [24], cited from earlier work"}, "[1]": {"tested_on": "ERK activation (activated human T cells)", "assay": "CXCL12-induced ERK phosphorylation", "format": "cell-based", "outline": "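About 10 million activated T cells per 0.5 ml per treatment, pretreated with test compound (20µM) for 30 min at 37°C. CXCL12 was then added to 10nM final. Cells were washed, harvested and lysed in RIPA buffer with protease and phosphatase inhibitors at 1, 3 and 10 min. Protein was measured by Bradford. 30μg lysate was run on 4-20% SDS-PAGE, blotted to nitrocellulose, and phospho-ERK detected by ECL.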"}, "CXCR4 [2]": {"tested_on": "CXCR4", "assay": "CXCR4 binding and activity, overall statement", "format": "cell-based, human", "details": "T cells and PBMCs; summary statement"}, "[3]": {"tested_on": "CXCR4 (primary human T cells)", "assay": "CXCL12-induced T cell Transwell chemotaxis", "format": "cell-based", "details": "CXCL12 10nM, 5 h 37°C, mean ±SEM of three experiments"}, "[4]": {"tested_on": "CXCR4 (primary human T cells)", "assay": "CXCL12-induced intracellular calcium mobilization in primary human T cells", "format": "cell-based", "details": "Fura-2AM, CXCL12 10nM", "outline": "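Human T cells were enriched from Ficoll-isolated PBMCs on T-cell enrichment columns, loaded with Fura-2-AM, and washed. They were then pretreated 20 min with the test compound at various concentrations. CXCL12 was added to 10nM final. Ca++ release was monitored in a luminescence spectrometer (ex 340 and 380 nm, em 510 nm) and expressed as the 340/380 ratio. At least three experiments were run.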"}, "[5]": {"tested_on": "CXCR4 (GHOST-CXCR4 cells)", "assay": "Fluorokine", "format": "binding"}, "HIV1-IIIB (CXCR4 tropic)": {"tested_on": "HIV1-IIIB (CXCR4 tropic)", "assay": "HIV1-IIIB propagation in activated PBMCs", "format": "cell-based, HIV-1", "details": "activated human PBMCs", "outline": "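PBMCs were activated 3 days with PHA 5μg/ml and IL-2 10 units/ml, then washed into cRPMI at 10^6/ml. Cells were pretreated 30 min at 37°C with the test compound and infected with HIV1-IIIB (10ng/ml p24) for 3 h. Cells were washed, replated at 500,000/ml in triplicate, and compound re-added. Supernatant p24 was measured by ELISA on days 3, 6 and 9 and expressed as % of virus-only control. Three donors were used.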"}, "[6]": {"details": "ref [22]; cited from earlier work"}, "glioma cell invasion": {"tested_on": "glioma cell invasion", "details": "ref [6]; cited from earlier work"}, "[7]": {"tested_on": "CXCR4 mediated HIV viral entry", "details": "ref [19]; cited from earlier work"}, "CXCR4 [8]": {"tested_on": "CXCR4", "details": "ref [15]; cited from earlier work"}, "pancreatic carcinoma": {"tested_on": "pancreatic carcinoma", "details": "ref [21]; cited from earlier work"}, "breast carcinoma": {"tested_on": "breast carcinoma", "details": "ref [20]; cited from earlier work"}, "[9]": {"details": "obese mice, repeated administration"}}, "note": "Entries after “also recorded” stand apart in the source; their conditions may differ. Read-outs that look alike come from different tables or passages of the source. Non-standard residues stand in square brackets, D forms with d."}
{"compound": "H-H[dW]AW[dF]K-NH2 [GHRP-6]", "values": [{"measurement": "activity at GHS-R", "setting": "GHS-R; ref [9]", "result": "GHS-R agonist"}]}
{"compound": "H-H[dW][dK]W[dF]K-NH2 [DLS]", "values": [{"measurement": "body weight", "setting": "obese mice; [9]", "result": "reduce body weight in obese mice"}, {"measurement": "glycemic control and insulin resistance", "setting": "obese mice; [9]", "result": "improve their glycemic control and insulin resistance"}, {"measurement": "muscle mass", "setting": "obese mice; obese mice", "result": "without affecting the muscle mass"}, {"measurement": "size of abdominal fat pads", "setting": "obese mice; obese mice", "result": "reduced the size of abdominal fat pads"}, {"measurement": "adverse side effects", "setting": "obese mice; rodent models", "result": "without any adverse side effects"}, {"measurement": "effect on ERK activation in response to CXCL12", "setting": "[1]; DLS 20μM, 30 min 37°C, CXCL12 10nM, Western blot", "result": "very modestly blocks ERK activation"}, {"measurement": "activity at GHS-R", "setting": "GHS-R; ref [8], [9]", "result": "selective GHS-R antagonist"}, {"measurement": "effect on CXCL12 binding and activity through CXCR4", "setting": "CXCR4 [2]", "result": "block CXCL12 binding and activity through CXCR4; also recorded: modestly inhibit the binding and activity of CXCR4 receptor in human T cells"}, {"measurement": "effect on CXCL12-induced T cell migration", "setting": "[3]", "result": "marked dose dependent inhibition; also recorded: inhibits CXCL12 induced activated T cell chemotaxis"}, {"measurement": "effect on CXCL12-induced calcium flux", "setting": "[4]", "result": "markedly inhibited in a dose dependent fashion; also recorded: partially inhibits CXCL12-induced Ca++ release; also recorded: modest inhibition of calcium mobilization"}, {"measurement": "effect on chemokine ligand binding", "setting": "[5]; 1/4/16 μg DLS, 30 min 37°C, flow cytometry MFI", "result": "blocks chemokine ligand binding to receptor-positive cells"}, {"measurement": "amount required for the observed inhibition of CXCL12 binding", "setting": "[5]; GHOST-CXCR4 cells, flow cytometry, AMD3100 data not shown", "result": "microgram quantities"}, {"measurement": "effect on CXCR4-mediated HIV-1 entry and propagation", "setting": "HIV1-IIIB (CXCR4 tropic)", "result": "partially blocks CXCR4-mediated HIV-1 entry and propagation"}]}
{"compound": "c1cc(CN2CCCNCCNCCCNCC2)ccc1CN1CCCNCCNCCCNCC1", "note": "[AMD3100]", "values": [{"measurement": "block of ERK activation after CXCL12 treatment", "setting": "[1]; activated human T cells, 10^-6M AMD3100, data not shown", "result": 80, "unit": "%"}, {"measurement": "effect on allergy and collagen induced arthritis", "setting": "[6]", "result": "decreases allergy and collagen induced arthritis"}, {"measurement": "effect on glioma cell invasion", "setting": "glioma cell invasion", "result": "blocks glioma cell invasion"}, {"measurement": "effect on CXCR4 mediated HIV viral entry", "setting": "[7]", "result": "block CXCR4 mediated HIV viral entry"}, {"measurement": "CXCR4 blocking", "setting": "CXCR4 [8]", "result": "potent CXCR4 [15] blocking agent"}, {"measurement": "effect on metastasis of pancreatic carcinoma", "setting": "pancreatic carcinoma", "result": "blocks"}, {"measurement": "effect on metastasis of breast carcinoma", "setting": "breast carcinoma", "result": "blocks"}]}
